Most compounds without a hit are left out; they make up all but 1.5% or so of the library.
CSN deneddyl inh – inhibitors of CSN-mediated cullin deneddylation, primary screen, biochemical, fluorescence polarization, uHTS | 360,000 tested, 0.38% active | Purified CSN, SCF-Nedd8-OG deneddylation | inhibition, % at 12.5 µM;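 active means pattern-corrected inhibition above about 35%, with an unprinted fluorescence ratio check between 0.5 and 1.5, limit read from the data, passing the limit was not always enough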;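 further: 0% = enzyme with substrate and 100% = substrate without enzyme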
Target sequence (Q92905 whole entry, looked up, one chain of several): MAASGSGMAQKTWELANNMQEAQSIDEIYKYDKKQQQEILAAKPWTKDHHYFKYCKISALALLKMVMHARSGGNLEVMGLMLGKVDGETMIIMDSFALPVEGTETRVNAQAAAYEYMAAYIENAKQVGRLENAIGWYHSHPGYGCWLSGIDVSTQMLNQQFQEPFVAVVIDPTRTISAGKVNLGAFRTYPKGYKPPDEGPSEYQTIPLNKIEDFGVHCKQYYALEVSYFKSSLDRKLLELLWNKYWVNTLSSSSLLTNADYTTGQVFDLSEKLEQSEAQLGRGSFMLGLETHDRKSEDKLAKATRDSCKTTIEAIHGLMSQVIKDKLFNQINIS
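Material: human Csn5 produced in HEK293T cells; Input: enzyme 0.24 nM; Reagent: SCFSkp2-Nedd8OG substrate at 10 nM final; Dosing: 12.5 µM compound; Incubation: 90 min reaction at room temperature; Detection: fluorescence polarization of the substrate; Evaluation: % inhibition of substrate cleavage by Csn5; Control set: substrate-only high control, full reaction low control.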
HNF4A DNA FP – change in binding of human HNF4A to DNA, primary screen, biochemical, fluorescence polarization, FITC-DNA; 1 h; activity change, % at 10 µM; 360,000 tested, 0.3% active; AID 1224865, 2016; in the data active means activity change above about 30%, passing the limit was not always enough
Rpn11 inh – Rpn11 (PSMD14) deubiquitinase inhibitors, primary screen, biochemical, fluorescence polarization, uHTS | 360,000 tested, 0.59% active | 26S proteasome non-ATPase regulatory subunit 14 (Homo sapiens), O00487 | AID 588493, 2011 | human 26S proteasome, Ub4-pepOG fluorescence polarization; 20S core pre-blocked with epoxomicin | inhibition, % at 20 µM;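 active means inhibition at 20 µM, scaled to each plate's controls, above about 33%, limit read from the data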
Target sequence (O00487 whole entry, looked up): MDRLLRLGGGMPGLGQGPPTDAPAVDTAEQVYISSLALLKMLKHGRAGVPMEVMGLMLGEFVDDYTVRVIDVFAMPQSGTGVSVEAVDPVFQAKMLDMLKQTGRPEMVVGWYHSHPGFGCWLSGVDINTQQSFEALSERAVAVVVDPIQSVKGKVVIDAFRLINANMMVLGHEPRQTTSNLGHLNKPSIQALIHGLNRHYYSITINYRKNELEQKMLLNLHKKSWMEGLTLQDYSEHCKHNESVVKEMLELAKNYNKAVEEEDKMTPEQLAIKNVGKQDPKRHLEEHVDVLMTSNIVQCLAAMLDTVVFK
TPT1 inh – Candida albicans TPT1 enzyme inhibitors, primary screen, biochemical, fluorescence polarization; 300,000 tested, 0.81% active; AID 1962, 2009; inhibition, % at 5 µM; tRNA 2'-phosphotransferase TPT1 (Candida albicans SC5314); recombinant caTPT1, FP RNA substrate dephosphorylation;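 active means inhibition above the mean of all tested compounds plus 3 SD, set per screening campaign, cut at about 24% in these data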;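 further: plate controls were DMSO alone for no effect and ferristatin control at 100 nM for full effect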
Rpn11 inh conf – Rpn11 (PSMD14) deubiquitinase inhibitors, confirmation, biochemical, fluorescence polarization, single concentration; 1,900 tested, 29% active; purified human 26S proteasome, Ub4-pepOG fluorescence polarization; proteasome pretreated with epoxomicin; shares compounds with Rpn11 inh; inhibition, % at 20 µM
MMP-2 counter – MMP-2 enzyme inhibition, confirmation, counter-screen for RPN11 inhibitor project, biochemical, fluorescence, single concentration; shares compounds with Rpn11 inh; recombinant MMP-2, FRET peptide cleavage fluorescence; inhibition, % at 20 µM; 1,900 tested, 4% active;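 further: human MMP-2 activated beforehand with APMA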
Thrombin inh – bovine thrombin protease inhibition, confirmation, counter-screen for Rpn11 inhibitor project, biochemical, fluorescence polarization, single concentration | inhibition, % at 20 µM | bovine thrombin cleavage of Ub4-pepOG | AID 602333, 2012 | 1,900 tested, 13% active | shares compounds with Rpn11 inh;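 active means mean inhibition at least 40% at 20 µM, or signal 3 deviations below plate average, so some actives read negative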;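 further: plate controls were thrombin with DMSO for no effect and buffer wells lacking thrombin for full effect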
* hit, by the source's call; x = no result shown. Unless noted, no stated cut-off is given here; in the data, active means inhibition above about 40%; inactive means the rest.

SMILES	CSN deneddyl inh	HNF4A DNA FP	Rpn11 inh	TPT1 inh	Rpn11 inh conf	MMP-2 counter	Thrombin inh
COc1ccc(-c2nc3oc4cc(OC)ccc4c(=O)c3c(=O)n2Cc2ccco2)cc1	3.3	-1.6	-12.0	-1.2	x	x	x
Cc1ccc(-c2cc3c(N=O)c4ccccc4c-3n[nH]2)cc1	24.9	8.0	69.2*	-2.0	19.6	4.2	-14.6
NC1=NC[C@H](Cc2ccccc2)N1CCCCC1CCCCC1	6.9	0.6	-9.4	1.9	x	x	x
CC(C)C(=O)Nc1ccc(NC(=O)c2cc3ccccc3o2)cc1	-2.4	16.5	177.2*	-3.6	-3.2	-19.4	-0.5
CCc1c(C)nc2cc(-c3ccc(Cl)cc3)[nH]n2c1=O	-2.7	-0.8	-1.9	-4.5	x	x	x
COc1ccc(C(=O)NC(C)c2ccc(-n3ccnc3)cc2)cc1S(=O)(=O)N1CCOCC1 (centres undefined)	-0.1	1.2	2.2	x	x	x	x
O=C(/C=C/c1ccc(OCCCF)cc1)Nc1ccnc(-c2ccncc2)n1	2.5	3.6	0.4	1.4	x	x	x
CC1(C(=O)NCCCN2CCCC2=O)CCN1CCc1ccccc1 (centres undefined)	-0.6	1.7	-5.3	x	x	x	x
CC(Sc1nc(-c2ccco2)nc2c1c(=O)n(C)c(=O)n2C)C(=O)O (centres undefined)	0.4	-7.6	4.5	-3.3	x	x	x
COc1ccc(/C=C2\SC(=S)N(CC(=O)Nc3nnc(C)s3)C2=O)cc1	2.5	-1.4	40.6*	-3.3	3.4	-7.5	-5.5
COc1cc(OC)cc(-c2c(C#Cc3ccsc3)c3cc(-c4ccc(C(N)=O)cc4)ccc3n2C)c1	4.4	2.7	47.9*	x	12.1	6.7	10.4
N/C(=N\O)c1ccc(Cl)cc1Cl	1.5	0.3	2.3	-1.0	x	x	x
C[C@@H]1CCCCO[C@@H](CN(C)C(=O)c2ccncc2)[C@@H](C)CN([C@H](C)CO)C(=O)c2cc(N(C)C)ccc2O1	-1.7	1.9	-5.7	x	x	x	x
O=C(NC(=S)Nc1ccc2oc(=O)ccc2c1)c1cc2ccccc2o1	1.5	-9.1	42.5*	1.5	0.9	23.7	3.0
CCN1CCN(CCCNC(=O)C2CCCN(c3nc4c(C)cc(C)cc4s3)C2)CC1 (centres undefined)	4.5	1.7	-6.0	-0.4	x	x	x
COc1ccc(/C=C/C(=O)Nc2ccc(OC)cc2[N+](=O)[O-])cc1	9.9	11.4	44.5*	3.0	39.2	-20.2	14.2
Cc1ccc(S(=O)(=O)N2CCCCC2)cc1NC(=O)CSc1ncnc2ccccc12	2.6	0.5	-4.4	-0.6	x	x	x
COCCCn1c(=O)/c(=C/c2ccccc2OC(F)F)s/c1=C(\C#N)C(=O)NCCOC	33.0	12.8	83.7*	x	23.6	47.2*	-1.3
Cc1ccc(NC(=O)C2CCN(S(=O)(=O)c3ccc4c(c3)NC(=O)C(C)S4)CC2)cc1Cl (centres undefined)	0.4	5.4	41.6*	8.3	44.5*	0.7	34.9
N#Cc1ccc(Oc2nc(C(N)=O)cc(-c3ccccc3)n2)cc1	-2.8	2.0	-4.2	2.1	x	x	x
COc1ccc(-c2nnc(SCC(=O)NCc3cccs3)n2C)cc1	-5.2	6.5	-2.4	-2.2	x	x	x
CC[C@]1(C(=O)OC)[C@H]2C(=O)N(C)C(=O)[C@H]2[C@H]2CN=C(SCc3ccc(OC)cc3)N21	-1.4	-2.3	-1.8	x	x	x	x
N#C/C(=C/c1ccc(OC(=O)c2ccc(Br)s2)cc1)c1nc2ccccc2[nH]1	23.0	-9.0	32.0	x	x	x	x
Cc1cc(/C=C2\C(=N)N3C(SCc4ccccc4)=NSC3=NC2=O)c(C)n1Cc1ccccc1	4.9	17.4	43.8*	5.7	-1.5	-27.5	-36.5
CCCCn1c(-c2csc(CC)c2)n[nH]c1=S	-5.3	0.7	-7.8	0.2	x	x	x
SMILES	CSN deneddyl inh	HNF4A DNA FP	Rpn11 inh	TPT1 inh	Rpn11 inh conf	MMP-2 counter	Thrombin inh
Nc1c(-c2ccccc2)c(CSc2nc3ccccc3[nH]2)nn1-c1cccc(Cl)c1	-2.3	13.0	63.1*	1.9	42.4*	25.0	18.0
O=C(CCN1CCc2ccccc2C(c2ccccc2)C1)c1ccc2c(c1)OCCO2 (centres undefined)	2.7	-1.3	57.4*	-4.8	-13.0	-29.2	-11.8
O=C(N/N=C/c1sc(N2CCOCC2)nc1-c1ccccc1)c1ccccc1O	2.8	3.5	57.8*	8.1	11.9	-34.1	-7.5
O=[N+]([O-])c1ccc(NN=C(Oc2ccccc2)c2ccc([N+](=O)[O-])cc2)cc1	7.0	22.6	42.1*	x	8.9	-42.7	-14.3
Cc1cc(C)cc(NC(=O)C2CCN(S(=O)(=O)c3ccc4c(c3)NC(=O)C(C)S4)CC2)c1 (centres undefined)	4.0	4.0	11.5	-4.2	x	x	x
COc1ccc(C(=O)c2ccc(-c3ccc(OC)cc3)nc2)cc1	-0.4	0.7	-3.9	x	x	x	x
CCN(CC(=O)Nc1c(F)cccc1F)C(=O)CCc1nc2sc3c(c2c(=O)[nH]1)CCCC3	27.3	2.4	68.4*	15.9	64.0*	-3.0	40.9*
O=C(O)c1ccc2c(c1)S(=O)(=O)c1cc(N3CCN(c4ncccn4)CC3)ccc1C2=O	6.7	12.8	18.8	x	x	x	x
O=C(CCC(=O)Nc1ccccc1Cl)NNC(=O)c1ccco1	-4.0	-3.9	48.0*	0.6	-4.4	1.4	-12.8
Cc1ccc(CNC(=O)c2nnn(CC(=O)Nc3cc(C)cc(C)c3)c2N)cc1	25.0	-2.2	58.4*	2.8	50.5*	-30.7	-13.4
CCN(CC)CCCN(C(=O)c1ccc(Br)cc1)c1nc(-c2ccc(OC)cc2)cs1	-4.2	3.1	-22.4	-0.9	x	x	x
CC(C)(C)NCC(O)Cn1cc(C=O)c2ccccc21 (centres undefined)	0.2	0.3	-5.8	-4.0	x	x	x
COc1cc(-c2ccc3cc(OC)c(OC)c(OC)c3c2)cc(OC)c1OC	0.9	-2.0	0.3	x	x	x	x
COc1ccc(-c2nnc(SCC(=O)NCc3cccs3)n2C(C)C)cc1	-4.0	3.2	38.7*	1.6	10.1	-10.0	-1.3
O=C(CCOc1ccccc1)NCC(c1ccco1)N1CCCCC1 (centres undefined)	-4.7	51.2*	82.8*	2.0	-8.5	-55.3	-4.2
CCN1C[C@@H]2[C@@H]3C(=O)N(Cc4ccccc4)C(=O)[C@@H]3[C@](CC)(C1=O)N2C(=O)c1ccc(F)cc1	-5.2	-2.3	0.4	x	x	x	x
CCN(CC)CCOC(=O)c1ccc(N/C=C(/C#N)c2nc(-c3ccc(OC)cc3)cs2)cc1	137.1*	238.2	59.2*	6.2	55.0*	-143.5	76.7*
COC[C@@H]1CCCN1[C@@H]1CS(=O)(=O)N[C@H]1COCc1ccccc1	0.9	2.7	-6.4	x	x	x	x
CC1CCCC(NC(=O)CN(C)CC(=O)Nc2cccc(F)c2)C1C (centres undefined)	1.2	0.1	-2.3	x	x	x	x

Screening data from PubChem.
